Key:
[1] = test system: Mus musculus; assay: Number of survivors out of 6 ip implanted L1210 leukemia mouse tested after 80 days at 2.5 mg/kg; assay type: functional; details: route intraperitoneal
Procedure, shortened: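 Female BDF1 mice implanted ip with ascitic fluid holding 10^5 L1210 cells. Saline-dissolved drug given ip daily on days 1-5, starting 24 h after implant. Six mice per dose group, followed 80 days. Survivors/total counted at day 80; ILS % from mean survival time vs controls.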

[2] = test system: Mus musculus; assay: Antitumor activity against ip implanted L1210 leukemia in mouse after ip administration of 2.5 mg/kg for 5 days expressed as increase in mean life span; assay type: functional; details: 120 h, route intraperitoneal
Procedure, shortened: (§1)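 Drug was dissolved in 0.9% NaCl, diluted just before use and given ip once daily for 5 consecutive days, starting 24 h after transplant. ILS % = mean survival time of treated vs control mice, observed for 80 days.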

[3] = test system: Mus musculus; assay: Antitumor activity against ip implanted syngeneic P388 leukemia in mouse after ip administration of 5 mg/kg for 5 days expressed as increase in mean life span; assay type: functional; details: 120 h, route intraperitoneal
Procedure, shortened: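 Saline-dissolved drug was given ip daily for 5 consecutive days, beginning 24 h post-transplant. ILS % was calculated from treated vs control mean survival time over an 80-day observation period.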

[4] = test system: Mus musculus; assay: Effect on ip implanted syngeneic B16 melanoma by ip administration for 9 days at 2.5 mg/kg was measured as increase in mean life span; details: 216 h
[5] = test system: Mus musculus; assay: Inhibition of sc implanted syngeneic colon 38 carcinoma by ip administration at 5 mg/kg on 1, 3, 5, 7, 9 days measured as inhibition ratio; assay type: functional; details: route subcutaneous
Procedure, shortened: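 Tumor homogenate (70 mg) implanted into the axillary region of female BDF1 mice. Drug dissolved in 0.9% NaCl and diluted with saline just before use, then given ip on days 1, 3, 5, 7 and 9. Tumor length and width were measured by caliper on day 20 after inoculation and converted to estimated weight. Result reported as treated vs control tumor weight, T/C %.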

[6] = test system: Mus musculus; assay: Antitumor activity against ip implanted L1210 leukemia in mouse after ip administration of 5 mg/kg for 5 days expressed as increase in mean life span; assay type: functional; details: Mus musculus, L1210, ip, 120 h, route intraperitoneal; procedure, shortened: as §1

Cc1c2cc[n+]([C@H]3O[C@@H](CO)[C@H](O)[C@@H](O)[C@@H]3O)cc2c(C)c2c1[nH]c1ccc(O)cc12.[Br-]
Cures [1]: 0
ILS at 2.5 mg/kg [2]: 58%

CC(=O)[O-].Cc1c2cc[n+](C)cc2c(C)c2c1[nH]c1ccc(O)cc12 [ELLIPTINIUM ACETATE]
ILS at 5 mg/kg [3]: 90%
ILS at 2.5 mg/kg [4]: 35%
T/C [5]: 38%
ILS at 5 mg/kg [6]: 48%

— ChEMBL document CHEMBL1124260, “Synthesis and antitumor activity of quaternary ellipticine glycosides, a series of novel and highly active antitumor agents” (1988)
